Laboratory results reported in ChEMBL document CHEMBL1155688, “New pyridinium alkaloids from a marine sponge of the genus Spongia with a human phospholipase A(2) inhibitor profile” (J Nat Prod, 2000).
Calls of active or inactive are those of the source. No cut-off for these calls is given here.

Key:
Sus scrofa = organism: Sus scrofa; assay: Inhibition of pig pancreas sPLA2 at 10 uM
Summary of the method: (§1)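 Purified enzyme (Naja naja venom, porcine pancreatic, or human recombinant synovial) in 100 mM Tris-HCl, 1 mM CaCl2, pH 7.5, preincubated 5 min at 37 °C with compound or vehicle. Then incubated 15 min with autoclaved E. coli CECT 101 membranes labelled with [3H]oleic acid. Stopped with ice-cold BSA (0.07% w/v final). Supernatant radioactivity counted after centrifugation. Mean ± SEM, n = 6.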

[1] = Inhibition of bee venom sPLA2; set-up: species or system Apis mellifera
Summary of the method: (§2)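 Radiometric sPLA2 assay on E. coli CECT 101 membranes labelled by growth for 6–8 h at 37 °C with [3H]oleic acid, then autoclaved. Bee venom or human recombinant synovial enzyme in 100 mM Tris-HCl, 1 mM CaCl2, pH 7.5. Enzyme preincubated 5 min at 37 °C with compound or vehicle, then 15 min with membranes. Stopped with ice-cold BSA and centrifuged. Supernatant radioactivity counted by scintillation. IC50 from at least four concentrations (n = 6). Mean ± SEM.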

Homo sapiens = organism: Homo sapiens; assay: Inhibition of human synovial sPLA2 at 10 uM; summary of the method: as §1
Rattus norvegicus = organism: Rattus norvegicus; assay: Inhibition of rat air pouch sPLA2 at 10 uM
Summary of the method: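 sPLA2 source was exudate supernatant from zymosan-injected rat air pouch. Preincubated 5 min at 37 °C with compound or vehicle, then 15 min with autoclaved [3H]oleate-labelled E. coli CECT 101 membranes. Stopped with ice-cold BSA (0.07% w/v final). Released radioactivity in the supernatant counted by scintillation. Mean ± SEM, n = 6.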

[2] = Inhibition of human synovial sPLA2; summary of the method: as §2
Apis mellifera = assay: Inhibition of bee venom sPLA2 at 10 uM; summary of the method: as §2
Naja naja = assay: Inhibition of Naja naja sPLA2 at 10 uM; summary of the method: as §1
[3] = Cytotoxicity against human neutrophils up to 10 uM by MTT assay; type: cell-based; conditions: neutrophil
Summary of the method: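 Viability of human neutrophils assessed by mitochondrial reduction of MTT to formazan.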

RAW264.7 = assay: Inhibition of cPLA2 in mouse RAW264.7 cells; type: cell-based
Summary of the method: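 Enzyme was the cytosolic fraction of murine RAW 264.7 cells. Substrate was 1-palmitoyl-2-[14C]arachidonyl-phosphatidylcholine. Compound in methanol (<1% final) added before the enzyme, then 60 min at 37 °C. Stopped with isopropanol-heptane-0.5 M H2SO4 (10:5:1). Released arachidonate in the heptane phase was cleaned on silica gel and counted.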

SMILES | inhibition (Sus scrofa) [%] | IC50 [1] [µM] | inhibition (Homo sapiens) [%] | inhibition (Rattus norvegicus) [%] | IC50 [2] [µM] | inhibition (Apis mellifera) [%] | inhibition (Naja naja) [%] | Activity [3] | Activity (RAW264.7)
CC1=C(CC/C(C)=C/CCC2=CC[C@H](C3=CC(=O)OC3O)O[C@@H]2O)C(C)(C)CCC1 (some centres not stated) [MANOLIDE] | 32.3 | 7.5 | 93.2 | 38.4 | 3.9 | 62.5 |  |  | 
C[C@]1(CO)CCC[C@]2(C)[C@H]3CC[C@@H]4C=C(CC(=O)O)C(=O)C[C@H]4[C@]3(C)CC[C@H]12 [PETROSASPONGIOLIDE K] | 14.3 |  | 34.4 | 18.8 |  | 37.1 | 1.3 | Not Active | 
C[C@]1(CO)CCC[C@]2(C)[C@H]3CC[C@@H]4C(O)O[C@@H](C5=CC(=O)OC5O)C[C@H]4[C@]3(C)CC[C@H]12 (some centres not stated) [PETROSASPONGIOLIDE P] | 19.5 |  | 87.2 | 25.6 | 5.8 | 5.4 | 8.7 | Not Active | 
CC1(C)CCC[C@@]2(C)C1CC[C@@]1(C)c3cc[n+](CC(=O)O)cc3CCC21.[Cl-] (some centres not stated) [SPONGIDINE A] | 18 |  | 40.1 | 17.1 |  | 33.1 | 0.5 | Not Active | inactive
CC(=O)OC[C@@]1(C)CCC[C@@]2(C)C1CC[C@@]1(C)c3cc[n+](CC(=O)O)cc3CCC21 (some centres not stated) [SPONGIDINE B] | 14.2 |  | 34.6 | 17.9 |  | 32.2 | 0.4 | Not Active | inactive
CC1(C)CCC[C@@]2(C)C1CC[C@@]1(C)c3cc(CCC(=O)O)[n+](CC(=O)O)cc3CCC21.[Cl-] (some centres not stated) [SPONGIDINE C] | 9.1 |  | 40.4 | 30.9 |  | 36.2 | 3.1 | Not Active | inactive
CC1(C)CCC[C@@]2(C)C1CC[C@@]1(C)c3cc[n+](CCS(=O)(=O)O)cc3CCC21 (some centres not stated) [SPONGIDINE D] | 7.6 |  | 48.2 | 19.6 |  | 37.6 | 0 | Not Active | inactive
